Experimental data: ChEMBL document CHEMBL4270536, “Preparation, characterisation and biological evaluation of new N-phenyl amidobenzenesulfonates and N-phenyl ureidobenzenesulfonates inducing DNA double-strand breaks. Part 3. Modulation of ring A” (Eur J Med Chem, 2018)
Calls of active or inactive are those of the source. The calls are words filed in the database; no cut-off is given here.

How the values were obtained:
HT-29 = experiment: Antiproliferative activity against human HT-29 cells after 48 hrs by SRB assay; type: functional, cell-based; conditions: HT-29, 48 h
In short: (§1)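 Cells grown in DMEM with 5% FBS at 37 C; seeded per well at 2.5 x 10^3 (HT-1080), 4.0 x 10^3 (HT-29), 3.0 x 10^3 (M21) or 2.5 x 10^3 (MCF7). Drugs from 40 mM DMSO stock, serial dilutions, final 100 µM to 78 nM, DMSO <0.5%.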

M21 [1] = experiment: Cell cycle arrest in human M21 cells assessed as accumulation at G0/G1 phase at 2 times IC50 after 24 hrs by DAPI staining based flow cytometry relative to control
HT-1080 = experiment: Antiproliferative activity against human HT1080 cells after 48 hrs by SRB assay; type: functional, cell-based; conditions: HT-1080, 48 h; in short: as §1
M21 [2] = experiment: Cell cycle arrest in human M21 cells assessed as accumulation at sub-G1 phase at 2 times IC50 after 24 hrs by DAPI staining based flow cytometry relative to control
M21 [3] = experiment: Cell cycle arrest in human M21 cells assessed as accumulation at S phase at 2 times IC50 after 24 hrs by DAPI staining based flow cytometry relative to control
M21 [4] = experiment: Cell cycle arrest in human M21 cells assessed as accumulation at G2/M phase at 2 times IC50 after 24 hrs by DAPI staining based flow cytometry relative to control
M21 [5] = experiment: Induction of DNA damage in human M21 cells assessed as increase in gammaH2Ax level at 5 times IC50 after 24 hrs by immunofluorescence based epifluorescence microscopy; type: functional, cell-based
In short: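 M21 cells (1 x 10^5) on fibronectin-coated (5 µg/mL, 1 h, 37 C) cover slides, 24 h attachment, then drug for 24 h; DMSO 0.25% in medium as control. Fixed with 3.7% formaldehyde, permeabilized with 0.1% saponin/3% BSA, mouse anti-H2AX pS139 (1:8000), DAPI nuclear stain; γH2AX foci imaged by epifluorescence microscopy.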

[6] = Alkylating activity at DNA (unknown origin) after 90 mins by colorimetric NBP assay relative to chlorambucil; type: functional
In short: (§2)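 NBP alkylation kinetics (Bardos colorimetric method): 400 nmol drug in 1 mL ethanol mixed with 1 mL NBP (10% v/v in 95% ethanol), 1 mL 50 mM acetate buffer pH 4.3 and 1 mL ethanol, kept on ice, then heated at 80 C in shaking water bath; stopped on ice 5 min after 0, 30, 60, 90 min. Rate constant from linear regression of absorbance curve; chlorambucil as positive control.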

[7] = Alkylating activity at DNA (unknown origin) after 90 mins by colorimetric NBP assay; type: functional; in short: as §2
M21 [8] = experiment: Antiproliferative activity against human M21 cells after 48 hrs by SRB assay; type: functional, cell-based; conditions: M21, 48 h; in short: as §1
MCF7 = experiment: Antiproliferative activity against human MCF7 cells after 48 hrs by SRB assay; type: functional, cell-based; conditions: MCF7, 48 h; in short: as §1
M21 [9] = experiment: Cell cycle arrest in human M21 cells assessed as accumulation at sub-G1 phase at 2 times IC50 after 24 hrs by DAPI staining based flow cytometry relative to control; type: functional
In short: (§3)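 Flow cytometry in M21 cells seeded in six-well plates, allowed 24 h, then exposed 24 h to drug (2- or 5-fold IC50); DMSO 0.5% control. Trypsinized, PBS-washed, fixed in ice-cold EtOH, stained with 2 mg/mL DAPI in PBS; sub-G1, G0/G1, S and G2/M fractions measured on LSR II cytometer.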

M21 [10] = experiment: Cell cycle arrest in human M21 cells assessed as accumulation at S phase at 2 times IC50 after 24 hrs by DAPI staining based flow cytometry relative to control; type: functional; in short: as §3
M21 [11] = experiment: Induction of DNA damage in human M21 cells assessed as increase in gammaH2Ax level at 5 times IC50 after 24 hrs by immunofluorescence based epifluorescence microscopy
M21 [12] = experiment: Cell cycle arrest in human M21 cells assessed as accumulation at G2/M phase at 2 times IC50 after 24 hrs by DAPI staining based flow cytometry relative to control; type: functional; in short: as §3
M21 [13] = experiment: Cell cycle arrest in human M21 cells assessed as accumulation at G0/G1 phase at 2 times IC50 after 24 hrs by DAPI staining based flow cytometry relative to control; type: functional; in short: as §3
M21 [14] = experiment: Cell cycle arrest in human M21 cells assessed as accumulation at sub-G1 phase at 1.8 uM after 24 hrs by DAPI staining based flow cytometry relative to control; type: functional; in short: as §3
M21 [15] = experiment: Cell cycle arrest in human M21 cells assessed as accumulation at G0/G1 phase at 1.8 uM after 24 hrs by DAPI staining based flow cytometry relative to control; type: functional; in short: as §3
M21 [16] = experiment: Cell cycle arrest in human M21 cells assessed as accumulation at S phase at 1.8 uM after 24 hrs by DAPI staining based flow cytometry relative to control; type: functional; in short: as §3
M21 [17] = experiment: Cell cycle arrest in human M21 cells assessed as accumulation at G2/M phase at 1.8 uM after 24 hrs by DAPI staining based flow cytometry relative to control; type: functional; in short: as §3

IC50 (HT-29) | IC50 (HT-1080) | IC50 (MCF7) | Structure (SMILES) | Activity (M21 [1]) | Activity (M21 [2]) | Activity (M21 [3]) | Activity (M21 [4]) | Activity (M21 [5]) | fold change (FC) [6] | K [7] | IC50 (M21 [8]) | Activity (M21 [9]) | Activity (M21 [10]) | Activity (M21 [11]) | Activity (M21 [12]) | Activity (M21 [13]) | Activity (M21 [14]) | Activity (M21 [15]) | Activity (M21 [16]) | Activity (M21 [17])
6.9 µM | 2.7 µM | 7.4 µM | CC(C)c1ccccc1OS(=O)(=O)c1ccc(NC(=O)NCCCCl)cc1 | 43.4% | 0.8% | 38.6% | 17.2% | Active | 160 | 0.033 ×10⁻³ /s | 9.3 µM | – | – | – | – | – | – | – | – | –
11 µM | 7.2 µM | 8.1 µM | CCC(=O)Nc1ccc(S(=O)(=O)Oc2ccccc2I)cc1 | – | – | – | – | – | 11 | 0.49 ×10⁻³ /s | 11 µM | 0.2% | 28% | Active | 11.4% | 60.4% | – | – | – | –
– | 0.5 µM | 0.2 µM | CC[C@@]1(O)C(=O)OCc2c1cc1n(c2=O)Cc2cc3c(CN(C)C)c(O)ccc3nc2-1 [TOPOTECAN] | – | – | – | – | – | – | – | – | – | – | – | – | – | 0.1% | 45.2% | 31.9% | 22.8%
9.6 µM | 2.8 µM | 7.6 µM | O=C(NCCCCl)Nc1ccc(S(=O)(=O)Oc2ccccc2I)cc1 | 54.4% | 0.1% | 32% | 13.5% | Active | 44 | 0.12 ×10⁻³ /s | 4.6 µM | – | – | – | – | – | – | – | – | –
6.8 µM | 0.7 µM | 2.9 µM | CCCNC(=O)Nc1ccc(S(=O)(=O)Oc2ccccc2I)cc1 | 62.6% | 0.1% | 26.6% | 10.7% | Active | 13 | 0.4 ×10⁻³ /s | 5.4 µM | – | – | – | – | – | – | – | – | –
5.3 µM | 0.14 µM | 1.1 µM | CCNC(=O)Nc1ccc(S(=O)(=O)Oc2ccccc2I)cc1 | 67.6% | 0.3% | 23.4% | 8.7% | Active | 42 | 0.12 ×10⁻³ /s | 5.6 µM | – | – | – | – | – | – | – | – | –
11 µM | 2 µM | 9.7 µM | CCCC(=O)Nc1ccc(S(=O)(=O)Oc2ccccc2I)cc1 | – | – | – | – | – | 60 | 0.088 ×10⁻³ /s | 9 µM | 0.1% | 22.8% | Active | 40.1% | 37% | – | – | – | –
14 µM | 4.2 µM | 8.9 µM | O=C(CCCl)Nc1ccc(S(=O)(=O)Oc2ccccc2I)cc1 | – | – | – | – | – | 84 | 0.063 ×10⁻³ /s | 12 µM | 0.2% | 34.9% | Active | 37.4% | 27.5% | – | – | – | –
15 µM | 11 µM | 6.5 µM | CC(C)c1ccccc1OS(=O)(=O)c1ccc(NC(=O)C(C)(C)C)cc1 | – | – | – | – | – | 780 | 0.007 ×10⁻³ /s | 6.2 µM | 0.4% | 46.9% | Active | 16% | 36.7% | – | – | – | –
1.1 µM | 0.25 µM | 10 µM | CCNC(=O)Nc1ccc(S(=O)(=O)Oc2ccccc2C(C)C)cc1 | 58.8% | 0.8% | 31.5% | 8.9% | Active | 14 | 0.37 ×10⁻³ /s | 4.7 µM | – | – | – | – | – | – | – | – | –
4.9 µM | 0.95 µM | 6.6 µM | CCCC(=O)Nc1ccc(S(=O)(=O)Oc2ccccc2C(C)C)cc1 | – | – | – | – | – | 14 | 0.37 ×10⁻³ /s | 6.1 µM | 0.7% | 43.8% | Active | 15.5% | 40% | – | – | – | –
7.4 µM | 2.1 µM | 11 µM | CCC(=O)Nc1ccc(S(=O)(=O)Oc2ccccc2C(C)C)cc1 | – | – | – | – | – | 17 | 0.31 ×10⁻³ /s | 11 µM | 0.6% | 44.4% | Active | 15.4% | 39.6% | – | – | – | –
